One series relates to IGROV-1. The series is described as follows: Cytotoxicity against human IGROV-1 cells assessed as reduction in cell viability incubated for 24 hrs by MTS assay. Format: functional, cell-based. As to conditions: dose 0.25-1.25 µM, DDE = dose-dependent effect. Put shortly: (§1)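 Ovarian lines seeded 5,000 cells/well, attached overnight, treated 24 h in complete medium (DMSO ≤0.2%); MTS reagent 1:10 in fresh RPMI 2–4 h, absorbance 490 nm; triplicate, % of DMSO-treated cells.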
For orientation: Tetrazolium dyes change colour on reduction, which living cells bring about.

A short description of series [1]: Toxicity in NSG mouse xenografted with human ES2 cells assessed as body weight change at 10 mg/kg, ip measured upto 30 days. Format: organism-based. The following applies: in vivo, 720 h, time < 30 day. A general note: A xenograft is tissue or cells of one species grown in another, often human tumour cells in immunodeficient mice.
For a further series, the system named is ES-2. The series is described as follows: Anti-tumor activity against human ES2 cells xenografted in NSG mouse assessed as reduction in tumor volume at 10 mg/kg, ip measured upto 30 days. Format: functional, organism-based. As to conditions: time <= 30.0 day. Put shortly: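 NSG mice, 6–8 weeks, injected subcutaneously in right flank with ES2 (250,000) or SH-SY5Y/BE(2)C (1 million) cells in cold matrigel/serum-free RPMI 1:1. Once palpable, 10 mg/kg IP M–F vs vehicle; volume (length × width2)[…]; BE(2)C and ES2 monitored alternate days; endpoint 2000 mm3; % change in volume, t-test.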

For a further series, the system named is HEK-293T. The series is described as follows: Cytotoxicity against HEK-293T cells assessed as inhibition of cell proliferation upto 100 uM incubated for 18 hrs by MTS assay. Format: toxicity, cell-based. The following applies: human.
The next series has as its system SH-EP1. The series is described as follows: Cytotoxicity against human SH-EP1 cells assessed as reduction in cell viability incubated for 48 hrs by MTS assay. Format: functional, cell-based. The following applies: dose 0.1-10 µM, DDE = dose-dependent effect. The gist of the method: (§2)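 Neuroblastoma lines seeded 5,000 cells/well, attached overnight, treated 48 h in complete medium (DMSO ≤0.2%); MTS reagent 1:10 in fresh RPMI 2–4 h, absorbance 490 nm.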

The target in series [2] is T1, Vitamin D3 receptor (Homo sapiens) (UniProt P11473).
T1 sequence (whole entry): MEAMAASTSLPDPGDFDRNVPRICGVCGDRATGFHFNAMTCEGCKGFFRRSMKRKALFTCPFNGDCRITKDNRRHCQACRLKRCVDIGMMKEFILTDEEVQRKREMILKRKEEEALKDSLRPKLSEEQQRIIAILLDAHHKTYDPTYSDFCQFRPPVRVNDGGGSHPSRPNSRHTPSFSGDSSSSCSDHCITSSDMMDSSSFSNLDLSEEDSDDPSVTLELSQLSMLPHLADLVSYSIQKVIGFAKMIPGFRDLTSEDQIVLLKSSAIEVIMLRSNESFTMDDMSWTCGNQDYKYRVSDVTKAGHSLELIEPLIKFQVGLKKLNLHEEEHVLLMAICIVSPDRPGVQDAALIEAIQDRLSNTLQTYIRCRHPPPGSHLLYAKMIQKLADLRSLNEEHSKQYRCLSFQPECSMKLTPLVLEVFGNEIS
The series is described as follows: Antagonist activity at VDR LBD (unknown origin) using Alexa Fluor 647-labeled SRC2-3 as substrate incubated for 2 hrs in presence of calcitriol by fluorescence polarization assay. The following applies: filed as antagonist. Put shortly: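 VDR-LBD (0.1 μM) with Alexa Fluor 647-labelled SRC2-3 (17.5 nM) and 10 nM 1,25(OH)2D3 in 25 mM PIPES, 50 mM NaCl, 0.01% NP-40, pH 6.75. Compounds were serially diluted 1:2 from 10 mM DMSO stocks and incubated 2 h. Polarization was read at 635/685 nm. Three independent experiments in quadruplicate; IC50 by variable-slope nonlinear regression.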
For orientation: Fluorescence polarisation rises when a labelled molecule tumbles more slowly, as on binding a larger partner.

Series [3] addresses T1, Vitamin D3 receptor (Homo sapiens). The series is described as follows: Antagonist activity at VDR LBD (unknown origin) transfected in HEK-293T cells assessed as inhibition of 1,25(OH)2D3-induced receptor transactivation incubated for 16 hrs by Bright-Glo luciferase assay. In kind it is cell-based. As to conditions: filed as antagonist. The gist of the method:
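HEK293T on matrigel, lipid-transfected with VDR-CMV plasmid and CYP24A1-luciferase reporter; after 16 h, replated at 15,000 cells/well, compound added 4 h later together with 10 nM 1,25(OH)2D3; 16 h at 37 °C, 5% CO2; luminescence read. At least two independent experiments in quadruplicate; nonlinear regression, variable slope.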

Series [4] has the same target. The series is described as follows: Antagonist activity at VDR in human 2008 cells assessed as suppression of RXR-alpha expression at 250 nM incubated for 18 hrs by western blot analysis relative to control. Format: cell-based. The following applies: filed as antagonist. The gist of the method: (§3)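 2008 ovarian cancer cells exposed 250 nM, 18 h; immunoblot with loading control (GAPDH for RXR-α, α-tubulin for Importin-4); band densitometry normalized to loading control.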

For series [5] the target is unchanged. The series is described as follows: Antagonist activity at VDR in human 2008 cells assessed as suppression of importin-4 expression at 250 nM incubated for 12 to 18 hrs by western blot analysis relative to control. As to conditions: filed as antagonist, time 12-18 hrs. In kind it is cell-based. Put shortly: as §3
The test system of another series is SK-OV-3. The series is described as follows: Cytotoxicity against human SK-OV-3 cells assessed as reduction in cell viability incubated for 24 hrs by MTS assay. As to conditions: dose 0.25-1.25 µM, DDE = dose-dependent effect. In kind it is functional, cell-based. Put shortly:
as §1

Another series has as its system OVCAR-8. The series is described as follows: Cytotoxicity against human OVCAR-8 cells assessed as reduction in cell viability incubated for 24 hrs by MTS assay. Format: functional, cell-based. As to conditions: dose 0.25-1.25 µM, DDE = dose-dependent effect. Put shortly: as §1
Series [6] concerns 2008. The series is described as follows: Cytotoxicity against human 2008 cells assessed as reduction in cell viability incubated for 24 hrs by MTS assay. In kind it is functional, cell-based. As to conditions: dose 0.25-1.25 µM, DDE = dose-dependent effect. The gist of the method:
as §1

The next series relates to Caov-3 cell line. The series is described as follows: Cytotoxicity against human Caov-3 cell line assessed as reduction in cell viability incubated for 24 hrs by MTS assay. Format: functional, cell-based. As to conditions: dose 0.25-1.25 µM, DDE = dose-dependent effect. The gist of the method: as §1
Series [7] relates to 2008. The series is described as follows: Induction of apoptosis in human 2008 cells assessed as cleaved PARP1 expression levels at 250 nM incubated for 18 hrs by western blot analysis (reference value: 4%). Format: functional.
The next series concerns Mus musculus. The series is described as follows: Downregulation of VDR expression in tumor of NSG mouse xenografted with human SK-OV-3 cells at 10 mg/kg, ip by confocal microscopy based immunohistochemistry analysis. In kind it is functional, organism-based.
Series [8] deals with D283 Med. The series is described as follows: Anti-tumor activity against human D283 Med cells xenografted in NSG mouse assessed as reduction in tumor volume at 10 mg/kg, ip measured on day 12. In kind it is functional, organism-based. The following applies: time 12.0 day. Put shortly: (§4)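 NSG mice implanted subcutaneously with 1 million D283, PANC-1 or BXPC-3 cells in matrigel/DMEM 1:1; once palpable, 10 mg/kg IP M–F vs vehicle; volume (length × width2)[…], % change; endpoint 2000 mm3; tumors excised and weighed; unpaired t-test.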

Series [9] relates to D283 Med. The series is described as follows: Anti-tumor activity against human D283 Med cells xenografted in NSG mouse assessed as reduction in tumor size at 10 mg/kg, ip measured on day 12. As to conditions: time 12.0 day. Format: functional, organism-based. The gist of the method: as §4
A further series concerns PANC-1. The series is described as follows: Anti-tumor activity against human PANC-1 cells xenografted in NSG mouse assessed as reduction in tumor growth at 10 mg/kg, ip measured on day 12. In kind it is functional, organism-based. As to conditions: time 12.0 day. The gist of the method: as §4
The subject of a further series is BXPC-3. The series is described as follows: Anti-tumor activity against human BXPC-3 cells xenografted in NSG mouse assessed as reduction in tumor growth at 10 mg/kg, ip measured on day 18. Format: functional, organism-based. The following applies: time 18.0 day. The gist of the method: as §4
The next series concerns LA-N-5. The series is described as follows: Cytotoxicity against human LA-N-5 cells assessed as reduction in cell viability incubated for 48 hrs by MTS assay. In kind it is functional, cell-based. The following applies: dose 0.1-10 µM, DDE = dose-dependent effect. Put shortly: as §2
In the next series the test system is SK-N-AS. The series is described as follows: Cytotoxicity against human SK-N-AS cells assessed as reduction in cell viability incubated for 48 hrs by MTS assay. The following applies: dose 0.1-10 µM, DDE = dose-dependent effect. In kind it is functional, cell-based. The gist of the method:
as §2

SMILES strings stand for the structures. Activity calls are given as the source filed them. No cut-off for these calls is given here.

On to `CC(C)CCC[C@@H](C)[C@H]1CC[C@@H]2[C@]1(C)CCC1[C@]23C=C[C@]2(C[C@@H](OC(=O)CBr)CC[C@]12C)n1c(=O)n(C)c(=O)n13` (stereo partly specified), for which the Activity result in the series with IGROV-1 was “Dde”; in series [1], “Non-Toxic”; in the series with HEK-293T, “Non-Toxic”; in the series with SH-EP1, “Dde”; in [2], 2.9 µM; in series [3], 20.8 µM. For the same molecule, the Activity result in the series on SK-OV-3 is “Dde”; in the series on OVCAR-8, “Dde”; in the series on 2008 [6], “Dde”; in the series on Caov-3 cell line it was “Dde”; in the series with 2008 [7], 22.8%; in the series on LA-N-5, “Dde”. Also, the Activity entry in the series on SK-N-AS is “Dde”. Moreover, the outcome with ES-2, with D283 Med [8], in the series on D283 Med [9], in the series on PANC-1 and in the series on BXPC-3 was Active. In addition, the values for the fold change (FC) in [4] and in series [5] were 0.29 and 0.82, respectively. In the series with Mus musculus, the inhibition entry is “Active”.

The values above are taken from ChEMBL document CHEMBL5154854, “Identification of a Vitamin-D Receptor Antagonist, MeTC7, which Inhibits the Growth of Xenograft and Transgenic Tumors In Vivo” (J Med Chem, 2022).
